Source: ChEMBL document CHEMBL5500386, “Design, synthesis and bioactivity evaluation of 4-hydroxycoumarin derivatives as potential anti-inflammatory agents against acute lung injury and colitis” (Eur J Med Chem, 2024)
Activity calls are given as the source filed them. The calls are words filed in the database; no cut-off is given here.

Columns and labels:
[1] = Cmax in male Sprague-Dawley rat at 10 mg/kg, po measured upto 24 hrs by triple quadrupole mass spectrometric analysis; format: ADME, organism-based; conditions: in vivo
[2] = test system: Mus musculus; assay: Protection against LPS-induced C57BL/6 mouse model of acute lung injury assessed as reduction in IL-6 level in serum at 20 mg/kg, po administered 3 times for every 12 hrs followed by LPS stimulation at 5 mg/kg and measured after 6 hrs by ELISA; format: functional, organism-based; conditions: time 30.0 hrs
In short: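 C57BL/6 mice, 6 per group. Gavaged at 20 mg/kg three times at 12 h intervals; controls received saline, and dexamethasone 20 mg/kg served as reference. After the last dose, LPS 5 mg/kg given intratracheally. At 6 h, blood collected for serum IL-6 by ELISA. Left lung lavaged with 3 × 200 μL saline, and BALF assayed for IL-6, total protein and neutrophil count. Mean ± SEM, n = 6.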

[3] = test system: Mus musculus; assay: Protection against LPS-induced C57BL/6 mouse model of acute lung injury assessed as reduction in immune markers at 20 mg/kg, po administered 3 times for every 12 hrs followed by LPS stimulation at 5 mg/kg and measured after 6 hrs by immunohistochemical staining based analysis; format: functional, organism-based; conditions: time 30.0 hrs
In short: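 LPS-induced ALI in C57BL/6 mice: 20 mg/kg orally three times at 12 h intervals, then intratracheal LPS 5 mg/kg, lungs taken at 6 h. F4/80 IHC: xylene deparaffinisation, citrate pH 6 retrieval for 25 min, primary antibody at 4 °C for 12 h, secondary 1:2000, DAB and hematoxylin. Viewed at ×20.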

[4] = Oral bioavailability in male Sprague-Dawley rat at 10 mg/kg measured upto 24 hrs by triple quadrupole mass spectrometric analysis; format: ADME, organism-based; conditions: in vivo
In short: (§1)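 Male SD rats (8 weeks, 200 g ± 20 g), n = 3 per route. Oral: 10 mg/kg by gavage in 0.05 % DMSO/normal saline, tail-vein blood at 13 times from 10 min to 24 h. IV: 1 mg/kg tail vein in 5 % DMSO/30 % PEG400/65 % saline, 14 samples from 5 min to 24 h. Heparinised plasma precipitated with acetonitrile containing internal standard. Non-compartmental analysis on mean concentrations.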

[5] = test system: J774.A1; assay: Antiinflammatory activity in LPS-induced mouse J774.A1 cells assessed as inhibition of IL-6 production pretreated for 30 mins followed by LPS stimulation and measured after 24 hrs by ELISA; format: functional, cell-based
In short: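 Cells pretreated 30 min with a gradient of concentrations (2.5–10 μM range) or DMSO, then given LPS 0.5 μg/mL for 24 h. IL-6 in medium measured by ELISA and normalised to living cell number by MTT. Expressed as % of the LPS group, mean ± SEM of triplicates. IC50 taken from the concentration-response.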

[6] = test system: J774.A1; assay: Cytotoxicity against mouse J774.A1 cells assessed as reduction in cell viability at 10 uM measured after 24 hrs by MTT assay; format: toxicity, cell-based; conditions: j774.a1, 24 h
In short: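 J774A.1 cells seeded and incubated 24 h, then exposed to 10 μM compound for 24 h. MTT (5.0 mg/mL) added as 10 % for 4 h, formazan dissolved in DMSO with 30 min shaking, absorbance read at 490 nm. Expressed as % of control.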

[7] = test system: J774.A1; assay: Inhibition of LPS-induced NF-kappaB activation in mouse J774.A1 cells assessed as reduction in p65 phosphorylation at 5 to 20 uM pretreated for 2 hrs followed by LPS stimulation and measured after 30 mins by Western blot analysis; format: cell-based; conditions: dose 5-20 µM, time 2.5 hrs
In short: (§2)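 J774A.1 macrophages pretreated with 20, 10 or 5 μM for 2 h, then LPS 0.5 μg/mL for 30 min. RIPA lysates quantified by Bradford. 40 μg run on 12.5 % SDS-PAGE and transferred to PVDF. Blocked 1.5 h in BSA, primary antibody overnight at 4 °C, secondary 2 h at room temperature, detected by ECL.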

[8] = test system: Mus musculus; assay: Antiinflammatory activity in DSS-induced male C57BL/6 mouse model of inflammatory bowel disease assessed as reduction in F4/80 positive cell population in intestine at 20 mg/kg, IG administered with compound and DSS for 7 days followed by DSS replacement with distilled water for 3 days by immunohistochemistry staining based analysis; format: functional, organism-based; conditions: time 10.0 day
In short: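 DSS colitis in C57BL/6 mice (2.5 % DSS for 7 days, then water for 3 days), 20 mg/kg po daily in DMSO/CMC-Na, n = 6. Colon fixed in 4 % formaldehyde. For IHC: deparaffinised in xylene, antigen retrieval by boiling in citrate buffer pH 6 for 25 min, primary antibody at 4 °C for 12 h, secondary 1:2000, then DAB with hematoxylin counterstain.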

[9] = test system: J774.A1; assay: Inhibition of LPS-induced MAPK activation in mouse J774.A1 cells assessed as reduction in JNK phosphorylation at 5 to 20 uM pretreated for 2 hrs followed by LPS stimulation and measured after 30 mins by Western blot analysis; format: cell-based; conditions: dose 5-20 µM, time 2.5 hrs; in short: as §2
[10] = Acute toxicity in male ICR mouse assessed as histopathological changes in lung at 500 to 1000 mg/kg, po administered daily for 10 days by H and E staining based analysis; format: organism-based; conditions: in vivo, 240 h, dose 500-1000 mg/kg, time 10 day
In short: (§3)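 Male ICR mice (8 weeks, 30 g ± 2 g), acclimatised 1 week, randomised into 1000 mg/kg, 500 mg/kg and untreated control groups (n = 24 total). Dosed by daily gavage, compound dissolved in 0.5 % DMSO then added to normal saline. Body weight and behaviour recorded daily. Euthanised after 10 days; heart, liver, spleen, lung and kidney examined by H&E staining.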

[11] = Half life in male Sprague-Dawley rat at 1 mg/kg, iv measured upto 24 hrs by triple quadrupole mass spectrometric analysis; format: ADME, organism-based; conditions: in vivo; in short: as §1
[12] = test system: Mus musculus; assay: Antiinflammatory activity in DSS-induced male C57BL/6 mouse model of inflammatory bowel disease assessed as inhibition of IL-6 release in plasma at 20 mg/kg, IG administered with compound and DSS for 7 days followed by DSS replacement with distilled water for 3 days; format: functional, organism-based; conditions: time 10.0 day
[13] = biological target: Mitogen-activated protein kinase 9 (Homo sapiens) (UniProt P45984); assay: Inhibition of JNK2 (unknown origin) at 10 uM relative to control
Sequence of Mitogen-activated protein kinase 9 (Homo sapiens) (P45984 whole entry, looked up): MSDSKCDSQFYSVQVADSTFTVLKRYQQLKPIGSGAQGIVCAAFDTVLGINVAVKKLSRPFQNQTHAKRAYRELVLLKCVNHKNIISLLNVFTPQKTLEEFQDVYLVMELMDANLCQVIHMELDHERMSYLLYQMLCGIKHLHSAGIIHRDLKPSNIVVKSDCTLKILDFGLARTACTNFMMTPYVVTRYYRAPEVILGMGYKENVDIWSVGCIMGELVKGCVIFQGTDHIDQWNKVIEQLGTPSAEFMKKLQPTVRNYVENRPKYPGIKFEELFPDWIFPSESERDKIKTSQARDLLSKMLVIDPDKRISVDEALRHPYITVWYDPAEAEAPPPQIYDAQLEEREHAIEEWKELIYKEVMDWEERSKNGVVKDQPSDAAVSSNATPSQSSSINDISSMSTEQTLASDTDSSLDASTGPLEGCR

[14] = Tmax in male Sprague-Dawley rat at 10 mg/kg, po measured upto 24 hrs by triple quadrupole mass spectrometric analysis; format: ADME, organism-based; conditions: in vivo; in short: as §1
[15] = test system: Mus musculus; assay: Protection against LPS-induced C57BL/6 mouse model of acute lung injury assessed as reduction in inflammatory cell infiltration in lung at 20 mg/kg, po administered 3 times for every 12 hrs followed by LPS stimulation at 5 mg/kg and measured after 6 hrs by H and E staining based analysis; format: functional, organism-based; conditions: time 30.0 hrs
In short: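 LPS-induced ALI in C57BL/6 mice: 20 mg/kg orally three times at 12 h intervals, then intratracheal LPS 5 mg/kg, killed at 6 h. Lungs paraffin-embedded, cut into 5 μm sections and H&E stained. Viewed at ×20.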

[16] = test system: J774.A1; assay: Antiinflammatory activity in LPS-induced mouse J774.a1 cells assessed as inhibition of IL-6 production by measuring fold change at 10 uM pretreated for 2 hrs followed by LPS stimulation and measured after 30 mins by ELISA relative to 4-hydroxycoumarin; format: functional; conditions: time 2.5 hrs
[17] = Acute toxicity in male ICR mouse assessed as histopathological changes in heart at 500 to 1000 mg/kg, po administered daily for 10 days by H and E staining based analysis; format: organism-based; conditions: in vivo, 240 h, dose 500-1000 mg/kg, time 10 day; in short: as §3

CC(=O)N1CCN(CCOc2cc(=O)oc3ccccc23)CC1
Cmax [1]: 1010 ng/mL
Activity [2]: Active
Activity [3]: Active
bioavailability [4]: 28.7%
IC50 [5]: 4.57 µM
Activity ([5]; time 24.5 hrs): Dose-Dependent Effect
Activity [6]: Non-Toxic
inhibition [7]: inactive
Activity [8]: Active
inhibition [9]: inactive
Activity [10]: Non-Toxic
half-life [11]: 18.6 min
Activity [12]: Active
inhibition [13]: 5.93%
Tmax [14]: 40.2 min
Activity [15]: Active
fold change (FC) [16]: 3
Activity [17]: Non-Toxic
